From ChEMBL document CHEMBL1141408, “Synthesis and antimalarial activity of new isotebuquine analogues” (J Med Chem, 2007)
Values after ≈ are worked out from the molar mass of the structure shown. Active and inactive are the calls of the source. No cut-off for these calls is given here.

Columns and labels:
Plasmodium falciparum [1] = assay: Antimalarial activity against chloroquine-resistant Plasmodium falciparum TM91C235; format: functional, organism-based
Outline: (§1)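 Compound DMSO stocks were diluted 400-fold in RPMI 1640 with 25 mM Hepes, 32 mM NaHCO₃ and 10% Albumax I, then 2-fold serially over 11 concentrations. Parasites were exposed for 48 h at 37 °C under 5% O₂/5% CO₂/90% N₂, pulsed with [³H]-hypoxanthine for 18 h, and DNA was harvested onto glass filters for scintillation counting. IC50 was derived by nonlinear-regression logistic dose-response fitting.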

Plasmodium falciparum [2] = assay: Antimalarial activity against chloroquine-sensitive Plasmodium falciparum D6; format: functional, organism-based; outline: as §1
[3] = Toxicity against murine J774 macrophage cells; format: cell-based; conditions: mouse
Outline: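 Murine J774 monocyte-like macrophage subclone G8, maintained in DMEM with 10% fetal calf serum, 2 mM L-glutamine and 50 µg/mL gentamicin at 37 °C in 5% CO2/95% air. Cells seeded at 1 × 10⁴/well and left 24 h. Drug or solvent control, diluted in medium, then added for 72 h. Viability read by MTS tetrazolium/formazan conversion after 1–2 h at 37 °C.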

Plasmodium falciparum [4] = assay: Antimalarial activity against chloroquine-resistant Plasmodium falciparum W2; format: functional, organism-based; outline: as §1

| SMILES | IC50 (Plasmodium falciparum [1]) | IC50 (Plasmodium falciparum [2]) | IC50 [3] | IC50 (Plasmodium falciparum [4]) | Activity (Plasmodium falciparum [1]) |
| --- | --- | --- | --- | --- | --- |
| CC(C)(C)NCc1cc(Nc2cc[n+]([O-])c3cc(Cl)ccc23)cc(-c2ccc(Cl)cc2)c1O | 2.3 ng/mL (≈ 4.77 nM) | 1.5 ng/mL (≈ 3.11 nM) | 7200 ng/mL (≈ 14900 nM) | 0.9 ng/mL (≈ 1.87 nM) | – |
| [O-][n+]1ccc(Nc2cc(O)cc(-c3ccc(Cl)cc3)c2)c2ccc(Cl)cc21 | 580 ng/mL (≈ 1460 nM) | 397 ng/mL (≈ 999 nM) | – | > 1000 ng/mL | – |
| CC(C)(C)NCc1c(Nc2cc[n+]([O-])c3cc(Cl)ccc23)cc(O)cc1-c1ccc(Cl)cc1 | 8.8 ng/mL (≈ 18.2 nM) | 4.3 ng/mL (≈ 8.91 nM) | – | 9.2 ng/mL (≈ 19.1 nM) | – |
| CC(C)(C)NCc1c(O)cc(Nc2ccnc3cc(Cl)ccc23)cc1-c1ccc(C(F)(F)F)cc1 | 73 ng/mL (≈ 146 nM) | 1.2 ng/mL (≈ 2.4 nM) | – | 14 ng/mL (≈ 28 nM) | – |
| CC(C)(C)NCc1c(Nc2ccnc3cc(Cl)ccc23)cc(O)cc1-c1ccc(C(F)(F)F)cc1 | 63 ng/mL (≈ 126 nM) | 7.1 ng/mL (≈ 14.2 nM) | 11600 ng/mL (≈ 23200 nM) | 130 ng/mL (≈ 260 nM) | – |
| CC(C)(C)NCc1c(O)cc(-c2ccc(C(F)(F)F)cc2)cc1Nc1ccnc2cc(Cl)ccc12 | 1.8 ng/mL (≈ 3.6 nM) | 1.8 ng/mL (≈ 3.6 nM) | 1700 ng/mL (≈ 3400 nM) | 2.1 ng/mL (≈ 4.2 nM) | – |
| Oc1cc(Nc2ccnc3cc(Cl)ccc23)cc(-c2ccc(Cl)cc2)c1 | – | 8.8 ng/mL (≈ 23.1 nM) | – | 22.4 ng/mL (≈ 58.8 nM) | inactive |
| CC(C)(C)NCc1c(O)cc(-c2ccc(Cl)cc2)c(CNC(C)(C)C)c1Nc1cc[n+]([O-])c2cc(Cl)ccc12 | 8.5 ng/mL (≈ 15 nM) | 4.1 ng/mL (≈ 7.22 nM) | – | 9.1 ng/mL (≈ 16 nM) | – |
| CC(C)(C)NCc1c(O)cc(Nc2ccnc3cc(Cl)ccc23)c(CNC(C)(C)C)c1-c1ccc(Cl)cc1 | 2.5 ng/mL (≈ 4.53 nM) | 2.8 ng/mL (≈ 5.08 nM) | 2800 ng/mL (≈ 5080 nM) | 5.3 ng/mL (≈ 9.61 nM) | – |
| CC(C)(C)NCc1c(Nc2ccnc3cc(Cl)ccc23)cc(O)cc1-c1ccc(Cl)cc1 | 1.78 ng/mL (≈ 3.82 nM) | 0.3 ng/mL (≈ 0.643 nM) | 6100 ng/mL (≈ 13100 nM) | 0.4 ng/mL (≈ 0.858 nM) | – |
| CC(C)(C)NCc1c(O)cc(-c2ccc(Cl)cc2)c(CNC(C)(C)C)c1Nc1ccnc2cc(Cl)ccc12 | 2.3 ng/mL (≈ 4.17 nM) | 2.2 ng/mL (≈ 3.99 nM) | 3600 ng/mL (≈ 6530 nM) | 2.6 ng/mL (≈ 4.71 nM) | – |
| CC(C)(C)NCc1cc(Nc2ccnc3cc(Cl)ccc23)cc(-c2ccc(Cl)cc2)c1O [TEBUQUINE] | – | 0.1 ng/mL (≈ 0.214 nM) | 1800 ng/mL (≈ 3860 nM) | 0.04 ng/mL (≈ 0.0858 nM) | inactive |
| Oc1cc(Nc2ccnc3cc(Cl)ccc23)cc(-c2ccc(C(F)(F)F)cc2)c1 | 140 ng/mL (≈ 338 nM) | 15 ng/mL (≈ 36.2 nM) | – | 300 ng/mL (≈ 723 nM) | – |
| CC(C)(C)NCc1c(O)cc(Nc2ccnc3cc(Cl)ccc23)c(CNC(C)(C)C)c1-c1ccc(C(F)(F)F)cc1 | 3 ng/mL (≈ 5.13 nM) | 1.8 ng/mL (≈ 3.08 nM) | – | 3.6 ng/mL (≈ 6.15 nM) | – |
| CC(C)(C)NCc1c(O)cc(-c2ccc(C(F)(F)F)cc2)c(CNC(C)(C)C)c1Nc1ccnc2cc(Cl)ccc12 | 2 ng/mL (≈ 3.42 nM) | 1.9 ng/mL (≈ 3.25 nM) | 750 ng/mL (≈ 1280 nM) | 2.8 ng/mL (≈ 4.79 nM) | – |
| CC(C)(C)NCc1c(O)cc(-c2ccc(Cl)cc2)cc1Nc1ccnc2cc(Cl)ccc12 | 1.7 ng/mL (≈ 3.64 nM) | 1.4 ng/mL (≈ 3 nM) | 1600 ng/mL (≈ 3430 nM) | 1.6 ng/mL (≈ 3.43 nM) | – |
